Columns and labels:
PANC-1 [1] = assay: Effect on CTBP1 gene expression in human PANC1 cells at 400 nM after 24 hrs by RNA sequence analysis relative to control; format: functional
Outline: (§1)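 PANC-1 (0.35 x 10^6) or MIA PaCa-2 (1.5 x 10^6) cells seeded overnight in 60 mm plates, then exposed to 400 nM compound for 6 or 24 h; untreated cells as controls. Cells were mycoplasma-free and STR-certified. Differential expression by RNA-seq, called at FDR < 0.1.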

PANC-1 [2] = assay: Effect on PIK3R3 gene expression in human PANC1 cells at 400 nM after 6 hrs by RNA sequence analysis relative to control; format: functional
PANC-1 [3] = assay: Effect on ROBO3 gene expression in human PANC1 cells at 400 nM after 24 hrs by RNA sequence analysis relative to control; format: functional
Outline: (§2)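 RNA-seq: cells seeded overnight in 60 mm plates (PANC-1 0.35 x 10^6, MIA PaCa-2 1.5 x 10^6 cells/well), then exposed to 400 nM compound for 6 or 24 h against untreated controls. Cell lines mycoplasma-free by RNA-capture ELISA and STR-profiled. Differentially expressed genes called at FDR < 0.1.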

MIA PaCa-2 [4] = assay: Effect on AKT1 gene expression in human MIAPaCa2 cells at 400 nM after 24 hrs by RNA sequence analysis relative to control; format: functional; outline: as §1
PANC-1 [5] = assay: Effect on IGF2 gene expression in human PANC1 cells at 400 nM after 6 hrs by RNA sequence analysis relative to control; format: functional; outline: as §1
PANC-1 [6] = assay: Effect on PAK1 gene expression in human PANC1 cells at 400 nM after 24 hrs by RNA sequence analysis relative to control; format: functional
MIA PaCa-2 [7] = assay: Growth inhibition of human MIAPaCa2 cells after 96 hrs by SRB assay; format: functional, cell-based; settings: MIA PaCa-2, 96 h
Outline: (§3)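 Cell lines kept at 37 °C, 5% CO2 in medium with 10% FBS and 2 mM L-glutamine. Compound dissolved in water, filter-sterilised, 10 mM stock diluted into media. Growth read by 96 h sulforhodamine B assay, absorbance at 540 nm. IC50 taken from mean absorbance per concentration as % of untreated wells, >3 individual determinations with standard deviations.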

PANC-1 [8] = assay: Effect on CTBP1 gene expression in human PANC1 cells at 400 nM after 6 hrs by RNA sequence analysis relative to control; format: functional; outline: as §1
[9] = Binding affinity to 5'-FAM/3'-TAMRA labeled KRAS21 promoter G-quadruplex DNA (unknown origin) assessed as change in melting temperature at 1 uM by FRET assay
Outline: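 FRET melting of FAM/TAMRA dual-labelled promoter G4 oligonucleotides, 400 nM, annealed at 95 °C for 10 min in 60 mM potassium cacodylate (pH 7.4) then cooled to RT. Ligand at 1 μM in solution with 50 mM K+. Fluorescence (ex 450–495, em 515–545 nm) read every 0.5 °C over 30–100 °C with a 30 sec hold per step. ΔTm from curve fitting; triplicate measurements.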

PANC-1 [10] = assay: Effect on PRDM16 gene expression in human PANC1 cells at 400 nM after 6 hrs by RNA sequence analysis relative to control; format: functional
PANC-1 [11] = assay: Effect on TEAD3 gene expression in human PANC1 cells at 400 nM after 6 hrs by RNA sequence analysis relative to control; format: functional; outline: as §2
MIA PaCa-2 [12] = assay: Effect on mLST8 gene expression in human MIAPaCa2 cells at 400 nM after 6 hrs by RNA sequence analysis relative to control; format: functional; outline: as §2
PANC-1 [13] = assay: Effect on ARF6 gene expression in human PANC1 cells at 400 nM after 24 hrs by RNA sequence analysis relative to control; format: functional; outline: as §1
MIA PaCa-2 [14] = assay: Effect on IQSEC1 gene expression in human MIAPaCa2 cells at 400 nM after 24 hrs by RNA sequence analysis relative to control; format: functional; outline: as §1
PANC-1 [15] = assay: Effect on MAPK11 gene expression in human PANC1 cells at 400 nM after 24 hrs by RNA sequence analysis relative to control; format: functional
MIA PaCa-2 [16] = assay: Antitumor activity against human MIAPaCa2 cells xenografted in CD-1 nude mouse assessed as change in tumor volume at 10 mg/kg, iv administered twice weekly for 4 weeks measured on day 62 relative to control; format: functional
Outline: (§4)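 Female CD-1 nude mice (2-3 months, 20−25 g) given 5 x 10^6 MIA PaCa-2 cells subcutaneously in right flank with Matrigel; dosing began once tumors were established (approx. 13 days, mean 0.05 cm3). Eight mice/group, IV in saline twice weekly for 28 days (8 doses) against a saline group. Tumors measured by calliper (length × width × height × π/6), with body weight. Student's t test.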

MIA PaCa-2 [17] = assay: Effect on RPTOR gene expression in human MIAPaCa2 cells at 400 nM after 24 hrs by RNA sequence analysis relative to control; format: functional; outline: as §2
PANC-1 [18] = assay: Effect on ULK1 gene expression in human PANC1 cells at 400 nM after 6 hrs by RNA sequence analysis relative to control; format: functional; outline: as §2
MIA PaCa-2 [19] = assay: Antitumor activity against human MIAPaCa2 cells xenografted in CD-1 nude mouse assessed as change in tumor volume at 10 mg/kg, iv administered twice weekly for 4 weeks measured on day 29 relative to control; format: functional; outline: as §4
PANC-1 [20] = assay: Effect on PARD6A gene expression in human PANC1 cells at 400 nM after 24 hrs by RNA sequence analysis relative to control; format: functional
PANC-1 [21] = assay: Effect on SHC2 gene expression in human PANC1 cells at 400 nM after 24 hrs by RNA sequence analysis relative to control; format: functional; outline: as §2
PANC-1 [22] = assay: Effect on AKT1 gene expression in human PANC1 cells at 400 nM after 6 hrs by RNA sequence analysis relative to control; format: functional; outline: as §1
MCF7 = assay: Growth inhibition of human MCF7 cells after 96 hrs by SRB assay; format: functional, cell-based; settings: MCF7, 96 h
A549 = assay: Growth inhibition of human A549 cells after 96 hrs by SRB assay; format: functional, cell-based; settings: A549, 96 h; outline: as §3
PANC-1 [23] = assay: Effect on MAPK9 gene expression in human PANC1 cells at 400 nM after 24 hrs by RNA sequence analysis relative to control; format: functional
MIA PaCa-2 [24] = assay: Effect on TEAD2 gene expression in human MIAPaCa2 cells at 400 nM after 6 hrs by RNA sequence analysis relative to control; format: functional; outline: as §2
PANC-1 [25] = assay: Effect on RPTOR gene expression in human PANC1 cells at 400 nM after 6 hrs by RNA sequence analysis relative to control; format: functional; outline: as §2
MIA PaCa-2 [26] = assay: Effect on SHC2 gene expression in human MIAPaCa2 cells at 400 nM after 6 hrs by RNA sequence analysis relative to control; format: functional; outline: as §2
MIA PaCa-2 [27] = assay: Effect on GLI4 gene expression in human MIAPaCa2 cells at 400 nM after 24 hrs by RNA sequence analysis relative to control; format: functional; outline: as §1
PANC-1 [28] = assay: Effect on MAPK12 gene expression in human PANC1 cells at 400 nM after 6 hrs by RNA sequence analysis relative to control; format: functional
PANC-1 [29] = assay: Effect on mLST8 gene expression in human PANC1 cells at 400 nM after 6 hrs by RNA sequence analysis relative to control; format: functional

Question: Which log2FC (PANC-1 [1]) does the source give for O=C1c2ccc3c4c(c(NCCN5CCCC5)cc(c24)C(=O)N1CCCN1CCOCC1)C(=O)N(CCCN1CCOCC1)C3=O here?
Answer: -0.98

Question: And the log2FC (PANC-1 [2])?
Answer: -0.16

Question: And the log2FC (PANC-1 [3])?
Answer: -0.85

Question: And the log2FC (MIA PaCa-2 [4])?
Answer: -0.98

Question: And the log2FC (PANC-1 [5])?
Answer: -1.15

Question: What about the log2FC (PANC-1 [6]) of the same compound?
Answer: -1.11

Question: And the IC50 (MIA PaCa-2 [7])?
Answer: 0.007 µM

Question: What about the log2FC (PANC-1 [8]) of the same compound?
Answer: -0.66

Question: What about the ΔTm [9] of the same compound?
Answer: 11 °C

Question: What about the log2FC (PANC-1 [10]) of the same compound?
Answer: -2.4

Question: What about the log2FC (PANC-1 [11]) of the same compound?
Answer: -0.59

Question: What about the log2FC (MIA PaCa-2 [12]) of the same compound?
Answer: -0.76

Question: What about the log2FC (PANC-1 [13]) of the same compound?
Answer: -0.69

Question: And the log2FC (MIA PaCa-2 [14])?
Answer: -0.53

Question: What about the log2FC (PANC-1 [15]) of the same compound?
Answer: -1.6

Question: What about the Activity (MIA PaCa-2 [16]) of the same compound?
Answer: -51.7%

Question: What about the log2FC (MIA PaCa-2 [17]) of the same compound?
Answer: -0.68

Question: What about the log2FC (PANC-1 [18]) of the same compound?
Answer: 0.19

Question: And the Activity (MIA PaCa-2 [19])?
Answer: -53.3%

Question: What about the log2FC (PANC-1 [20]) of the same compound?
Answer: -1.41

Question: What about the log2FC (PANC-1 [21]) of the same compound?
Answer: -1.47

Question: What about the log2FC (PANC-1 [22]) of the same compound?
Answer: -0.18

Question: What about the IC50 (MCF7) of the same compound?
Answer: 0.159 µM

Question: And the IC50 (A549)?
Answer: 0.024 µM

Question: And the log2FC (PANC-1 [23])?
Answer: -0.75

Question: And the log2FC (MIA PaCa-2 [24])?
Answer: -0.65

Question: What about the log2FC (PANC-1 [25]) of the same compound?
Answer: -0.8

Question: What about the log2FC (MIA PaCa-2 [26]) of the same compound?
Answer: -0.83

Question: And the log2FC (MIA PaCa-2 [27])?
Answer: -1.85

Question: And the log2FC (PANC-1 [28])?
Answer: -0.75

Question: And the log2FC (PANC-1 [29])?
Answer: -0.54
